Twelve compounds from ChEMBL document CHEMBL3044979, “Microbiologically active Mannich bases derived from 1,2,4-triazoles. The effect of C-5 substituent on antibacterial activity” (2013) can be followed below.

Activity calls are given as the source filed them. The calls are words filed in the database; no cut-off is given here.

Experiment [1] relates to Klebsiella pneumoniae. As to the kind of experiment: Antibacterial activity against Klebsiella pneumoniae ATCC 13883 assessed as growth inhibition by broth microdilution method. It counts as functional, organism-based. The method, boiled down:
(§1)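 Preliminary screen: 10 µl of each bacterial suspension spotted on Mueller-Hinton agar containing compound at 1,000 µg ml⁻¹, then incubated 37 °C for 18 h. Inocula were prepared in sterile saline at 0.5 McFarland (150 × 10⁶ CFU ml⁻¹). Compounds were dissolved in DMSO stocks and diluted twofold in Mueller-Hinton broth, final 3.91–1,000 µg ml⁻¹. MIC read in µg ml⁻¹ (CLSI 2008), with ampicillin, cefuroxime and vancomycin as reference agents.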

For experiment [2], the system named is Bacillus subtilis. As to the kind of experiment: Antibacterial activity against Bacillus subtilis ATCC 6633 assessed as growth inhibition by broth microdilution method. Type of experiment: functional. In a few lines:
as §1
A general note: Broth dilution looks for growth in wells or tubes with falling amounts of substance.

In experiment [3] the test system is Staphylococcus aureus. As to the kind of experiment: Antibacterial activity against Staphylococcus aureus ATCC 25923 assessed as growth inhibition by broth microdilution method. Type of experiment: functional. In a few lines: as §1
Experiment [4] relates to Micrococcus luteus. The experiment is described as follows: Antibacterial activity against Micrococcus luteus ATCC 10240 assessed as growth inhibition by broth microdilution method. Type of experiment: functional. In a few lines:
as §1

The subject of experiment [5] is Pseudomonas aeruginosa. The experiment is described as follows: Antibacterial activity against Pseudomonas aeruginosa ATCC 9027 assessed as growth inhibition by broth microdilution method. It counts as functional, organism-based. The method, boiled down:
as §1

The test system of experiment [6] is Bacillus cereus. As to the kind of experiment: Antibacterial activity against Bacillus cereus ATCC 10876 assessed as growth inhibition by broth microdilution method. It counts as functional. The method, boiled down:
as §1

For experiment [7], the system named is Proteus mirabilis. The experiment is described as follows: Antibacterial activity against Proteus mirabilis ATCC 12453 assessed as growth inhibition by broth microdilution method. It counts as functional, organism-based. The method, boiled down: as §1
For experiment [8], the system named is Escherichia coli. The experiment is described as follows: Antibacterial activity against Escherichia coli ATCC 25922 assessed as growth inhibition by broth microdilution method. It counts as functional, organism-based. The method, boiled down:
as §1

Experiment [9] relates to Staphylococcus epidermidis. The experiment is described as follows: Antibacterial activity against Staphylococcus epidermidis ATCC 12228 assessed as growth inhibition by broth microdilution method. Type of experiment: functional. The method, boiled down: as §1
The subject of experiment [10] is Staphylococcus aureus. The experiment is described as follows: Antibacterial activity against Staphylococcus aureus 14001 assessed as growth inhibition by broth microdilution method. It counts as functional. The method, boiled down:
as §1

With `S=c1n(CN2CCOCC2)nc(-c2cccc(Cl)c2)n1-c1ccc(Br)cc1`, the “growth inhibition (GI)” value in experiment [1], in [5], in experiment [7] and in experiment [8] was “inactive” each time. Also, the MBC is 1000 µg/mL in experiment [2]; above 1000 µg/mL in [3]; 500 µg/mL in [4]; above 1000 µg/mL in experiment [6]; above 1000 µg/mL in experiment [9]. Also, the MIC was determined as 62.5 µg/mL in experiment [2]; 31.2 µg/mL in experiment [3]; 31.2 µg/mL in [4]; 62.5 µg/mL in experiment [6]; 125 µg/mL in experiment [9].
On to `S=c1n(CN2CCCC2)nc(-c2ccc(Cl)cc2)n1-c1ccc(Br)cc1`, for which the “growth inhibition (GI)” value in experiment [1], in experiment [5], in experiment [7] and in experiment [8] was “inactive” in each case. The MBC in [2] was 125 µg/mL; in experiment [3], 500 µg/mL; in experiment [4], 250 µg/mL; in experiment [6] it was above 1000 µg/mL; in [10] it was 1000 µg/mL; in experiment [9], 1000 µg/mL. The MIC in experiment [2] was 63 µg/mL; in experiment [3], 31.2 µg/mL; in experiment [4], 7.81 µg/mL; in experiment [6], 31.2 µg/mL; in experiment [10], 62.5 µg/mL; in experiment [9] it was 31 µg/mL.
Consider `S=c1n(CN2CCCCC2)nc(-c2cccc(Cl)c2)n1-c1ccc(Br)cc1`, for which the “growth inhibition (GI)” value in experiment [1], in experiment [5], in experiment [7] and in experiment [8] was “inactive” throughout. Moreover, the MBC is 1000 µg/mL in experiment [2]; above 1000 µg/mL in experiment [3]; above 1000 µg/mL in experiment [4]; 1000 µg/mL in experiment [6]; above 1000 µg/mL in experiment [9]. The MIC is 62.5 µg/mL in experiment [2]; 31.2 µg/mL in experiment [3]; 31.2 µg/mL in [4]; 62.5 µg/mL in experiment [6]; 62.5 µg/mL in [9].
As for `S=c1n(CN2CCCCC2)nc(-c2ccccc2Cl)n1-c1ccc(Br)cc1`, the “growth inhibition (GI)” value in [1], in experiment [5], in [7] and in experiment [8] was “inactive” in each case. For the same compound, the MBC in experiment [2], in experiment [3], in [4], in [6], in [10] and in [9] was above 1000 µg/mL throughout. In addition, the MIC in [2] is 250 µg/mL; in [3], 500 µg/mL; in experiment [4] it was 500 µg/mL; in experiment [6] it was 1000 µg/mL; in experiment [10], 500 µg/mL; in experiment [9], 1000 µg/mL.
For `S=c1n(CN2CCCCC2)nc(-c2ccccc2)n1-c1ccc(Br)cc1`, the “growth inhibition (GI)” value in [1], in experiment [5], in [7] and in [8] was “inactive” throughout. The MBC in [2] is above 1000 µg/mL; in experiment [3] it was above 1000 µg/mL; in experiment [4], 1000 µg/mL; in experiment [6], above 1000 µg/mL; in experiment [10], above 1000 µg/mL; in [9], above 1000 µg/mL. The MIC was 1000 µg/mL in experiment [2]; 1000 µg/mL in experiment [3]; 500 µg/mL in experiment [4]; 1000 µg/mL in experiment [6]; 1000 µg/mL in [10]; 1000 µg/mL in experiment [9].
As to `CCN(CC)Cn1nc(-c2ccc(Cl)cc2)n(-c2ccc(Br)cc2)c1=S`, the “growth inhibition (GI)” value in experiment [1], in experiment [5], in [7] and in experiment [8] was “inactive” each time. The MBC is 500 µg/mL in experiment [2]; 250 µg/mL in experiment [3]; 62.5 µg/mL in experiment [4]; 250 µg/mL in [6]; 250 µg/mL in [10]; 250 µg/mL in experiment [9]. The MIC in experiment [2] turned out to be 31.2 µg/mL; in [3] it was 31.2 µg/mL; in experiment [4] it was 15.6 µg/mL; in experiment [6], 31.2 µg/mL; in experiment [10], 62.5 µg/mL; in experiment [9] it was 31.2 µg/mL.
On to `S=c1n(CN2CCOCC2)nc(-c2ccccc2)n1-c1ccc(Br)cc1`, for which the “growth inhibition (GI)” value in experiment [1], in experiment [5], in [7] and in [8] was “inactive” each time. Also, the MBC in [2] was above 1000 µg/mL; in [3], above 1000 µg/mL; in [4] it was 1000 µg/mL; in [6], above 1000 µg/mL; in [10], above 1000 µg/mL; in experiment [9], above 1000 µg/mL. For the same compound, the MIC turned out to be 1000 µg/mL in experiment [2]; 1000 µg/mL in [3]; 250 µg/mL in experiment [4]; 1000 µg/mL in experiment [6]; 1000 µg/mL in experiment [10]; 1000 µg/mL in [9].
On to `CO/N=C(\C(=O)N[C@@H]1C(=O)N2C(C(=O)O)=C(COC(N)=O)CS[C@H]12)c1ccco1` [CEFUROXIME], for which the MIC in [2] was 15.6 µg/mL; in experiment [3], 0.49 µg/mL; in [4], 0.98 µg/mL; in [6] it was 31.2 µg/mL; in [9], 0.24 µg/mL.
Regarding `CCN(CC)Cn1nc(-c2cccc(Cl)c2)n(-c2ccc(Br)cc2)c1=S`, the “growth inhibition (GI)” value in experiment [1], in experiment [5], in [7] and in experiment [8] was “inactive” throughout. For the same compound, the MBC was 500 µg/mL in [2]; above 1000 µg/mL in experiment [3]; 500 µg/mL in experiment [4]; above 1000 µg/mL in experiment [6]; above 1000 µg/mL in [9]. Moreover, the MIC in experiment [2] came out at 62.5 µg/mL; in experiment [3] it was 31.2 µg/mL; in experiment [4], 31.2 µg/mL; in [6], 62.5 µg/mL; in experiment [9], 62.5 µg/mL.
In the case of `S=c1n(CN2CCCC2)nc(-c2cccc(Cl)c2)n1-c1ccc(Br)cc1`, the “growth inhibition (GI)” value in experiment [1], in experiment [5], in [7] and in experiment [8] was “inactive” throughout. For the same compound, the MBC was 500 µg/mL in [2]; above 1000 µg/mL in experiment [3]; above 1000 µg/mL in experiment [4]; above 1000 µg/mL in [6]; above 1000 µg/mL in experiment [9]. Also, the MIC in [2] was 62.5 µg/mL; in experiment [3], 31.2 µg/mL; in experiment [4] it was 62.5 µg/mL; in experiment [6], 62.5 µg/mL; in experiment [9], 250 µg/mL.
On to `CN[C@H](CC(C)C)C(=O)N[C@H]1C(=O)N[C@@H](CC(N)=O)C(=O)N[C@H]2C(=O)N[C@H]3C(=O)N[C@H](C(=O)N[C@H](C(=O)O)c4cc(O)cc(O)c4-c4cc3ccc4O)[C@H](O)c3ccc(c(Cl)c3)Oc3cc2cc(c3O[C@@H]2O[C@H](CO)[C@@H](O)[C@H](O)[C@H]2O[C@H]2C[C@](C)(N)[C@H](O)[C@H](C)O2)Oc2ccc(cc2Cl)[C@H]1O` [VANCOMYCIN], for which, in experiment [10], the MBC was found to be 3.91 µg/mL and the MIC was found to be 0.98 µg/mL.
On to `CC1(C)S[C@@H]2[C@H](NC(=O)[C@H](N)c3ccccc3)C(=O)N2[C@H]1C(=O)O` [AMPICILLIN], for which the MIC in experiment [6] was 62.5 µg/mL.

What is called MBC is the lowest tested concentration that kills the bacteria rather than only halting them. By MIC is commonly meant the lowest concentration that inhibits growth of the organism.
